Laboratory results reported in ChEMBL document CHEMBL4725466, “Discovery and SAR of Novel Disubstituted Quinazolines as Dual PI3Kalpha/mTOR Inhibitors Targeting Breast Cancer” (ACS Med Chem Lett, 2020).
pIC50: −log10 of the molar value. ≈ marks a conversion by molar mass, not a printed value. Calls of active or inactive are those of the source. The rule behind the calls is not given here.

Columns and labels:
[1] = biological target: PI3-kinase p110-alpha/p85-alpha (Homo sapiens) (UniProt P27986+P42336); experiment: Inhibition of human PI3K p110alpha/p85alpha at 10 uM using PIP2 as substrate incubated for 10 mins followed by ATP addition and measured after 30 mins in presence of 10 uM ATP by HTRF assay; format: protein-complex assay
[2] = biological target: T1, Serine/threonine-protein kinase mTOR (Homo sapiens, UniProt P42345); experiment: Inhibition of human mTOR at 10 uM using 4EBP1 as substrate after 120 mins by [gamma-33P]-ATP assay
Method in brief: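 Single-point kinase screen by HotSpot radioisotope filter binding assay; compound at 10 μM with 10 μM ATP, reported as percent inhibition of PI3Kα and mTOR.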

[3] = biological target: PI3-kinase p110-alpha/p85-alpha (Homo sapiens, UniProt P42336); experiment: Inhibition of human PI3K p110alpha/p85alpha using PIP2 as substrate incubated for 10 mins followed by ATP addition and measured after 30 mins in presence of 10 uM ATP by HTRF assay; format: protein-complex assay
Sequence of PI3-kinase p110-alpha/p85-alpha (P27986 whole entry): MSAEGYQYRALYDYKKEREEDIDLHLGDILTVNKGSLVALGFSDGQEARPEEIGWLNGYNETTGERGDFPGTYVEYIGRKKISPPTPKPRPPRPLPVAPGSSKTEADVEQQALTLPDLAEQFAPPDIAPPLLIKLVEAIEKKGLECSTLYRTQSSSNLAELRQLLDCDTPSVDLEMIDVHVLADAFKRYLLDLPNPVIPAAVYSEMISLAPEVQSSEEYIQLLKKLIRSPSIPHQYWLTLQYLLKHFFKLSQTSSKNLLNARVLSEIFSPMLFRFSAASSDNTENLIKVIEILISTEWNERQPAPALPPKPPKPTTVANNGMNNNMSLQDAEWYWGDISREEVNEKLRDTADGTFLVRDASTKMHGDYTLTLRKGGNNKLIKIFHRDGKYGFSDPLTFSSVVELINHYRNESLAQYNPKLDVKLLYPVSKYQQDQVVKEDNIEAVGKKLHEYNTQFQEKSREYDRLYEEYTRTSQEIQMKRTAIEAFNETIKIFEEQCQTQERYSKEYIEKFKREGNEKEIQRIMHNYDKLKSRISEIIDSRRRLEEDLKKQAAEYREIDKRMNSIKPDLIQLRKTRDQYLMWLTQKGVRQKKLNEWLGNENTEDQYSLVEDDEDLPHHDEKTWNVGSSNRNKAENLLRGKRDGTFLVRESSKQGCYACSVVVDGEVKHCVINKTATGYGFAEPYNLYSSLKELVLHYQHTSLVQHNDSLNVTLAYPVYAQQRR
Sequence of PI3-kinase p110-alpha/p85-alpha (P42336 whole entry): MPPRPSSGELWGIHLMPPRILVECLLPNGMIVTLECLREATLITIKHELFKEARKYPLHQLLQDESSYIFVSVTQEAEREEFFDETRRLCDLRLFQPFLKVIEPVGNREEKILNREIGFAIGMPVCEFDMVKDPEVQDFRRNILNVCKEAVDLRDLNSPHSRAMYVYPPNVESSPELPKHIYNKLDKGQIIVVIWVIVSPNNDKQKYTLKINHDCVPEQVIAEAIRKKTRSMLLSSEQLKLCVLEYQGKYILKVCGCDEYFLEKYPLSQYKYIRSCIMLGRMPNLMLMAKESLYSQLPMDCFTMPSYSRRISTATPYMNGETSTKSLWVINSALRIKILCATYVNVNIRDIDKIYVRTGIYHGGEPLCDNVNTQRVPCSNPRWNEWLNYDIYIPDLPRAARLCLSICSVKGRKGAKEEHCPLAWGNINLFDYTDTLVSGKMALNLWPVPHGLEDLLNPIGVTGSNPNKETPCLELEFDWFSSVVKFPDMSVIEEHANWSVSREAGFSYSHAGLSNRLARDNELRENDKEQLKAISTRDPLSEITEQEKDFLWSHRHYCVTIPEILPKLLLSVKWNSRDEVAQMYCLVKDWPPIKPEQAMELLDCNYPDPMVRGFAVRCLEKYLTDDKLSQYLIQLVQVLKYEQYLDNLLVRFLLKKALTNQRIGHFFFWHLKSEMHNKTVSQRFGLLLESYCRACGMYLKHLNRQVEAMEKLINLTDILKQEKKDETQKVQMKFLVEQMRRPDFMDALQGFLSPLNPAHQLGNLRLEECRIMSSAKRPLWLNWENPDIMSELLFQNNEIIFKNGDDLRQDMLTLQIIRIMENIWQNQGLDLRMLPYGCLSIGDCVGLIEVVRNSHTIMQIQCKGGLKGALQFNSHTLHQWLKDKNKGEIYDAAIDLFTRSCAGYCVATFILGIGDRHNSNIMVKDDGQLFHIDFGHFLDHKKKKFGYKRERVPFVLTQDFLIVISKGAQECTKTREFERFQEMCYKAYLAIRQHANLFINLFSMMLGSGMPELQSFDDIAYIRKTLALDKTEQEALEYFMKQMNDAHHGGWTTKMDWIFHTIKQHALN

[4] = biological target: T1, Serine/threonine-protein kinase mTOR; experiment: Inhibition of human mTOR using 4EBP1 as substrate after 120 mins by [gamma-33P]-ATP assay
[5] = Kinetic aqueous solubility of compound in 2% DMSO/Phosphate buffer saline incubated for 90 mins under shaking condition by; format: physicochemical; settings: 2% DMSO/phosphate buffered saline, read-out: Kinetic_solubility
Method in brief: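 Maximum kinetic aqueous solubility measured in 2% DMSO/phosphate-buffered saline, pH 7.4.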

[6] = Half life in CD1 mouse liver microsomes at 1 uM incubated for 60 mins under shaking condition by LC-MS/MS analysis; format: ADME, Microsome
Method in brief: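 Metabolic stability in mouse liver microsomes with test compound at 1 μM; result expressed as t1/2 (min).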

[7] = biological target: T1, Serine/threonine-protein kinase mTOR; experiment: Inhibition of mTOR in human MCF7 cells assessed as reduction in phosphorylated 4EBP level after 4 hrs by Western blot analysis; format: cell-based; settings: dose nM 62.5-125, time 4.0 hrs
Method in brief: (§1)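 MCF7 cells treated for 4 h at 62.5 and 125 nM; lysates probed by Western blot for phospho-AKT(473), phospho-4EBP and phospho-P70S6.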

[8] = biological target: T1, Serine/threonine-protein kinase mTOR; experiment: Inhibition of mTOR in human MCF7 cells assessed as reduction in phosphorylated P70S6K level after 4 hrs by Western blot analysis; format: cell-based; settings: dose nM 62.5-125, time 4.0 hrs; method in brief: as §1
[9] = system: MCF7; experiment: Inhibition of PI3K in human MCF7 cells assessed as reduction in AKT phosphorylation at 473 residue after 4 hrs by Western blot analysis; format: cell-based; settings: dose nM 62.5-125, time 4.0 hrs; method in brief: as §1
[10] = Cytotoxicity against human primary fibroblasts assessed as cell viability at 10 uM after 48 hrs by celltiter-glo 2D luminescent assay relative to control; format: cell-based, Fibroblast; settings: read-out: Activity
Method in brief: (§2)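 2D CellTiter-Glo luminescent viability screen, single 10 μM compound concentration, in MDA-MB-468, MDA-MB-231 and MCF7 breast cancer cells and in normal human dermal fibroblasts; output reported as percent of viable cells.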

[11] = system: MDA-MB-231; experiment: Antiproliferative activity against human MDA-MB-231 cells assessed as cell viability at 10 uM after 48 hrs by celltiter-glo 2D luminescent assay relative to control; format: functional; settings: read-out: Activity; method in brief: as §2
[12] = system: MDA-MB-468; experiment: Antiproliferative activity against human MDA-MB-468 cells assessed as cell viability at 10 uM after 48 hrs by celltiter-glo 2D luminescent assay relative to control; format: functional; settings: read-out: Activity; method in brief: as §2
[13] = system: MCF7; experiment: Antiproliferative activity against human MCF7 cells assessed as cell viability at 10 uM after 48 hrs by celltiter-glo 2D luminescent assay relative to control; format: functional; settings: read-out: Activity; method in brief: as §2
[14] = system: MCF7; experiment: Antiproliferative activity against human MCF7 cells assessed as reduction in cell viability after 48 hrs by celltiter-glo 3D luminescent assay; format: functional, cell-based; settings: MCF7, 48 h
Method in brief: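 MCF7 cells grown in 3D culture, viability read by CellTiter-Glo 3D luminescence; dose–response curves run up to 15 μM to derive IC50.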

Structure (SMILES) | inhibition [1] | inhibition [2] | pIC50 [3] | pIC50 [4] | solubility kinetic at 1.5 h [5] | half-life at 1 µM [6] | inhibition [7] | inhibition [8] | inhibition [9] | viability at 48 h, 10 µM [10] | viability at 10 µM [11] | viability at 10 µM [12] | viability at 10 µM [13] | pIC50 [14]
O=S(=O)(Nc1nccs1)c1ccc(Nc2nc(N3CCOCC3)c3ccccc3n2)cc1 | Active | Active | 5.16 | 4.94 | 42.6 µM (≈ 20 µg/mL) | 52 min |  |  |  |  |  |  |  | 
CC(=O)Nc1ccc(NC(=O)Nc2ccc(-c3nc(N4CCOCC4)c4ccccc4n3)cc2)cc1 | Active | Active | 9.15 |  | < 2 µM | > 60 min | Dose-dependent effect | Dose-dependent effect | Dose-dependent effect | 71% | 69% | 50% | 29% | 6.70
